Reference: PMC7445463 (Diabetologia, 2020)
Ends that are not written are not given here.

Assays:
[1] = DIO-NASH biopsy-confirmed mouse model; type: in vivo
Method in brief: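 Male C57BL/6JRj mice fed AMLN diet (40% fat with trans-fat, 20% fructose, 2% cholesterol) for 33 weeks, then liver-biopsied. Only mice with steatosis score ≥2 and fibrosis stage ≥F1 were stratified into groups (n=12-13). Groups received vehicle or test compound at 10 or 30 mg/kg for a further 12 weeks.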

[2] = CDHFD-induced NASH and fibrosis mice; type: in vivo, mouse
[3] = system: isolated diabetic mouse hearts; test: Langendorff-perfused db/db hearts, stable isotope analysis; conditions: 10 μM Cariporide
[4] = system: SD rat islets; test: Perifusion of rat islets, GSIS; type: cell-based; conditions: for potentiation of GSIS at low concentrations: 10-100 pM
[5] = system: obese T2DM and lean subjects; test: GIP infusion, tissue blood flow; type: in vivo, human
[6] = 6-day s.c. GIP infusion crossover study, T1D; type: in vivo, human
[7] = system: obese men without diabetes; test: FLT-PET/MRI and pancreatic enzymes during liraglutide; type: in vivo, human
[8] = system: mouse hypothalamic (mHypoA) and human (SH-SY5Y) neuronal cells; test: Resistin overexposure of neuronal cells; type: cell-based; conditions: for resistin-dependent neuronal inflammation and IR: pharmacological inhibition
[9] = system: patients with type 2 diabetes; test: Network meta-analysis of antidiabetic medications on blood pressure; set-up: species or system human; conditions: network meta-analysis
[10] = 12 week L-carnitine treatment in type 2 diabetes patients; type: in vivo, human; conditions: after 12 weeks
Method in brief: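 32 patients with type 2 diabetes treated with L-carnitine for 12 weeks, with plasma free carnitine checked for compliance. Two-step hyperinsulinemic-euglycemic clamp (10 then 40 mU/m2/min) with D-[6,6-2H2]-glucose tracer gave hepatic (EGP suppression) and peripheral sensitivity. Vastus lateralis acetylcarnitine by T1-edited long-TE (350 ms) 1H-MRS at rest and after 30 min cycling at 70% Wmax. IHL by 1H-MRS. All measured before and after.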

[11] = 48-week tofogliflozin vs glimepiride trial in T2D with NAFLD; type: in vivo, human; conditions: after 48 weeks; for AST: baseline 55.4 ± 41.8 / 49.7 ± 46.8; for ALT: baseline 72.2 ± 60.5 / 76.4 ± 77.8; for body weight: baseline 78.7 ± 17.7 / 81.3 ± 19.2; for HbA1c: baseline tofogliflozin 8.0 ± 0.5, glimepiride 8.4 ± 0.9
[12] = Nasal vs injectable glucagon, insulin-induced hypoglycaemia; type: in vivo, human
[13] = Insulin icodec vs IGlar U100 26-week phase 2 trial; type: in vivo, human
Method in brief: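 Randomized, double-blind, double-dummy, treat-to-target phase 2 trial lasting 26 weeks. Participants were insulin-naïve adults with T2D and HbA1c 7.0-9.5% on metformin ± DPP4i, randomized 1:1 (n=247). Starting doses were 70 U once weekly or 10 U once daily, titrated weekly to a pre-breakfast SMBG target of 3.9-6.0 mmol/L. The primary endpoint was HbA1c change from baseline to week 26; FPG and mean weekly dose over the last two weeks were secondary.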

[14] = EXSCEL post-hoc analysis, eGFR slope and UACR; type: in vivo, human
[15] = resistin overexposure, neuronal cells

O=S(=O)(Nc1cc(Cl)c(Oc2cnc3ccccc3c2)c(Cl)c1)c1ccc(Cl)cc1Cl [CHS-131]
lower plasma aspartate transaminase ([1]; high dose): 29%
lower total cholesterol ([1]; high dose): 20%
increase of plasma adiponectin ([1]; high dose 30 mg/kg): 137%
lower plasma alanine transaminase ([1]; high dose 30 mg/kg, 12 weeks): 37%
increase of plasma adiponectin ([1]; low dose 10 mg/kg): 114%
Galectin-3 ([1]; trend): -18%
hydroxyproline ([1]; trend): -28%

O=C(O)c1ccnc(N2CC(O)(c3ccc(OCc4c(-c5c(Cl)cccc5Cl)noc4C4CC4)cc3Cl)C2)c1 [CIL, Cilofexor]
hepatic TG vs vehicle ([2]; CDHFD 14 weeks, treatment last 6 weeks): 2.6%
collagen-1α1 gene expression vs vehicle ([2]; mouse, in vivo): -37.5%
hepatic F4/80 gene expression vs vehicle ([2]; mouse, in vivo): -1.6%
hepatic IL-1β gene expression vs vehicle ([2]; mouse, in vivo): -37.5%
hepatic TBARS vs vehicle ([2]; mouse, in vivo): 11.0%
hepatic hydroxyproline vs vehicle ([2]; mouse, in vivo): -13.7%

CC(C)c1ccc(C(=O)NC(=N)N)cc1S(C)(=O)=O [Cariporide]
Empa effects on lactate labeling and G6P [3]: mitigated

CC[C@H](C)[C@H](NC(=O)[C@H](CO)NC(=O)[C@H](Cc1ccc(O)cc1)NC(=O)[C@H](CC(=O)O)NC(=O)[C@H](CO)NC(=O)[C@@H](NC(=O)[C@H](Cc1ccccc1)NC(=O)[C@@H](NC(=O)CNC(=O)[C@H](CCC(=O)O)NC(=O)[C@H](C)NC(=O)[C@@H](N)Cc1ccc(O)cc1)[C@@H](C)O)[C@@H](C)CC)C(=O)N[C@@H](C)C(=O)N[C@@H](CCSC)C(=O)N[C@@H](CC(=O)O)C(=O)N[C@@H](CCCCN)C(=O)N[C@H](C(=O)N[C@@H](Cc1c[nH]cn1)C(=O)N[C@@H](CCC(N)=O)C(=O)N[C@@H](CCC(N)=O)C(=O)N[C@@H](CC(=O)O)C(=O)N[C@@H](Cc1ccccc1)C(=O)N[C@H](C(=O)N[C@@H](CC(N)=O)C(=O)N[C@@H](Cc1c[nH]c2ccccc12)C(=O)N[C@@H](CC(C)C)C(=O)N[C@@H](CC(C)C)C(=O)N[C@@H](C)C(=O)N[C@@H](CCC(N)=O)C(=O)N[C@@H](CCCCN)C(=O)NCC(=O)N[C@@H](CCCCN)C(=O)N[C@@H](CCCCN)C(=O)N[C@@H](CC(N)=O)C(=O)N[C@@H](CC(=O)O)C(=O)N[C@@H](Cc1c[nH]c2ccccc12)C(=O)N[C@@H](CCCCN)C(=O)N[C@@H](Cc1c[nH]cn1)C(=O)N[C@@H](CC(N)=O)C(=O)N[C@H](C(=O)N[C@H](C(=O)N[C@@H](CCC(N)=O)C(=O)O)[C@@H](C)O)[C@@H](C)CC)C(C)C)[C@@H](C)CC [GIP]
potentiation of GSIS at low concentrations [4]: potentiated GSIS
SAT blood flow increase from baseline ([5]; GIP infusion, operated subjects): 143%
VAT blood flow increase from baseline ([5]; GIP-infusion, control): 234%
SAT blood flow increase from baseline ([5]; GIP-infusion, controls): 385%
SAT blood flow increase from baseline ([5]; GIP-infusion, obese): 119%
VAT blood flow increase from baseline ([5]; GIP-infusion, obese): 105%
increase of daytime time in range (3.9-[…]) vs placebo ([6]; 6 pmol/kg/min s.c., 6 days, mean ± SEM): 160 ± 74 min/day
decrease of 24-hour diastolic blood pressure ([6]; in vivo): 3.1 ± 1.3 mmHg
decrease of 24-hour systolic blood pressure ([6]; in vivo): 5.8 ± 2.6 mmHg

CCCCCCCCCCCCCCCC(=O)N[C@@H](CCC(=O)NCCCC[C@H](NC(=O)[C@H](C)NC(=O)[C@H](C)NC(=O)[C@H](CCC(N)=O)NC(=O)CNC(=O)[C@H](CCC(=O)O)NC(=O)[C@H](CC(C)C)NC(=O)[C@H](Cc1ccc(O)cc1)NC(=O)[C@H](CO)NC(=O)[C@H](CO)NC(=O)[C@@H](NC(=O)[C@H](CC(=O)O)NC(=O)[C@H](CO)NC(=O)[C@@H](NC(=O)[C@H](Cc1ccccc1)NC(=O)[C@@H](NC(=O)CNC(=O)[C@H](CCC(=O)O)NC(=O)[C@H](C)NC(=O)[C@@H](N)Cc1cnc[nH]1)[C@@H](C)O)[C@@H](C)O)C(C)C)C(=O)N[C@@H](CCC(=O)O)C(=O)N[C@@H](Cc1ccccc1)C(=O)N[C@H](C(=O)N[C@@H](C)C(=O)N[C@@H](Cc1c[nH]c2ccccc12)C(=O)N[C@@H](CC(C)C)C(=O)N[C@H](C(=O)N[C@@H](CCCNC(=N)N)C(=O)NCC(=O)N[C@@H](CCCNC(=N)N)C(=O)NCC(=O)O)C(C)C)[C@@H](C)CC)C(=O)O [Liraglutide]
change in mean FLT-uptake in pancreatic tissue ([7]; after four weeks): +0.08
change in pancreatic volume ([7]; baseline to six weeks, MRI): +0.2 cm^3
change in maximum FLT-uptake ([7]; titration period): +0.3

CCOC(=O)C1=CCCC[C@H]1S(=O)(=O)Nc1ccc(F)cc1Cl [TAK-242]
resistin-dependent neuronal inflammation and IR [8]: prevents

Cc1ccc([C@@H]2O[C@H](CO)[C@@H](O)[C@H](O)[C@H]2O)cc1Cc1ccc(-c2ccc(F)cc2)s1 [canagliflozin]
diastolic blood pressure, mean difference versus placebo [9]: -1.42 mmHg

C[N+](C)(C)C[C@H](O)CC(=O)[O-] [carnitine, L-carnitine]
resting skeletal muscle acetylcarnitine ([10]; before 1.18±0.13): 1.54±0.17 mmol/kgww
post-exercise skeletal muscle acetylcarnitine ([10]; before 3.70±0.22): 4.53±0.30 mmol/kgww
plasma glucose ([10]; before 8.1±0.3): 7.7 ± 0.3 mmol/L
ΔRd (peripheral insulin sensitivity) ([10]; before 10.53±1.85): 13.83 ± 2.02 µmol/kg/min
intrahepatic lipid content (IHL) ([10]; before 14.7±2.6): 12.8±2.2%
EGP suppression (hepatic insulin sensitivity) ([10]; before 31.9 ±2.9): 39.9±3.2%

CCOc1ccc(Cc2cc([C@@H]3O[C@H](CO)[C@@H](O)[C@H](O)[C@H]3O)ccc2Cl)cc1 [dapagliflozin]
increase in hepatic lipid content (HCL) (CON-D and T2DM-D, non-significant): 20%
decrease in hepatic glycogen (T2DM-D, T2DM-P -6±0.02): -10±0.02%
glycogenolysis (both groups): no impact
EGP higher following administration (single dose 10mg): 25%
diastolic blood pressure, mean difference versus placebo [9]: -1.48 mmHg

CCC1=C(C)CN(C(=O)NCCc2ccc(S(=O)(=O)NC(=O)N[C@H]3CC[C@H](C)CC3)cc2)C1=O [glimepiride]
AST [11]: 52.3 ± 37.6 IU/L
ALT [11]: 78.9 ± 68.7 IU/L
body weight [11]: 81.9 ± 21.1 kg
HbA1c [11]: 7.5 ± 0.6%

CCCCCCC(=O)CCCCCC/C=C/C[C@@H](O)[C@H](O)[C@@](N)(CO)C(=O)O [myriocin]
resistin-dependent neuronal inflammation and IR [8]: prevents

CCc1ccc(Cc2ccc3c(c2)[C@]2(OC3)O[C@H](CO)[C@@H](O)[C@H](O)[C@H]2O)cc1 [tofogliflozin]
stage score ([11]; baseline 1.6 ± 1.1): 1.1 ± 1.3
grade score ([11]; baseline 1.7 ± 0.9): 0.9 ± 0.8
AST [11]: 27.2 ± 22.4 IU/L
ALT [11]: 33.1 ± 31.5 IU/L
body weight [11]: 73.3 ± 18.3 kg
HbA1c [11]: 6.9 ± 1.2%
steatosis score ([11]; tofogliflozin baseline 2.0 ± 0.7): 1.2 ± 0.4

GIP(3-30)
insulin secretion in response to glucose alone ([4]; receptor antagonists): not reduced

glucagon [injectable glucagon]
geometric least square mean maximal blood glucose (BGMAX) ([12]; in vivo): 11.4 mmol/L
headache ([12]; in vivo): 5.8%
mean time to treatment success ([12]; in vivo): 10.4 min
nausea ([12]; in vivo): 28.8%
vomiting ([12]; in vivo): 11.5%
patients achieving treatment success ([12]; within 15 minutes, T1D or T2D): 97.0%

glucagon-like peptide-1 (HAEGTFTSDVSSYLEGQAAKEFIAWLVKGR; ends and bridges not checked; UniProt P01275 98-127, looked up) [GLP-1]
potentiation of GSIS at low concentrations [4]: no such effect

insulin glargine U100 [IGlar U100]
estimated mean HbA1c at week 26 ([13]; baseline 8.1 icodec, 8.0 IGlar U100): 6.9%
estimated mean FPG at week 26 ([13]; in vivo): 7.05 mmol/L
estimated mean weekly insulin dose, last two weeks ([13]; in vivo): 284 U/week
level 2 and 3 hypoglycaemia ([13]; on-treatment period): 46 events per 100 patient years of exposure
estimated mean change in HbA1c from baseline ([13]; week 26): -1.15 %-points

once-weekly exenatide [EQW]
reduction of UACR vs placebo ([14]; baseline UACR>30 mg/g): 28.2%
reduction of UACR vs placebo ([14]; baseline UACR>100 mg): 22.5%
eGFR slope vs placebo ([14]; baseline UACR>100mg/g, 95% CI 0.24-1.34): +0.79 mL/min/1.73m2/year
reduction of UACR vs placebo ([14]; baseline UACR>200 mg): 34.5%
eGFR slope vs placebo ([14]; baseline UACR>200mg/g, 95% CI 0.57-2.06): +1.32 mL/min/1.73m2/year

B1: resistin: "circulating factors originated from adipose tissue and immune cells"; "a key mediator linking obesity to IR" (protein, UniProt Q9HD89 19-108, looked up)
Resistin: KTLCSMEEAINERIQEVAGSLIFRAISSIGLECQSVTSRGDLATCPRGFAVTGCTCGSACGSWDVRAETTCHCQCAGMDWTGARCCRVQP
increased expression of IL6 [8, 15]: 89.93%
inhibition of insulin-dependent phosphorylation of Akt [8, 15]: 40.6%
